ChEMBL document CHEMBL1133648, “Synthesis, stability, antiviral activity, and protease-bound structures of substrate-mimicking constrained macrocyclic inhibitors of HIV-1 protease” (J Med Chem, 2000)

Experiments:
[1] = target: Human immunodeficiency virus type 1 protease (Human immunodeficiency virus 1) (UniProt Q72874); experiment: Inhibition of virion associated RT activity (90% decrease) relative to untreated, infected control on MT2 cells infected with HIV-1 237288 strain; type: cell-based
Outline: (§1)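 Drug dilutions, from a 20 mM stock in 60% v/v ethanol, added in duplicate to MT2 cells (5 × 10⁴ in RF10) or PBMCs (3.75 × 10⁵ in RF10/IL-2). Virus added immediately after: HIV-1 #237288 or HIV-2 ROD, 200 TCID₅₀ for MT2 or 300 TCID₅₀ for PBMC. After 6–7 days at 37 °C, supernatant virus precipitated with PEG and virion RT counted by scintillation, as % of virus-only control. IC₅₀ and IC₉₀ are the concentrations giving 50% and 90% reduction.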

MT2 [2] = experiment: Concentration of compound causing death in 10% or less of cells in the absence of virus in MT2 cells infected with HIV-2 strain (ROD); type: functional, Homo sapiens
Outline: (§2)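 Cytotoxicity controls run alongside the Melbourne antiviral test: uninfected MT2 cells at 5 × 10⁴ per well in RF10, or PBMCs at 3.75 × 10⁵ per well in RF10/IL-2, exposed to duplicate drug dilutions made from a 20 mM stock in 60% v/v ethanol. Incubated 6–7 days at 37 °C, 5% CO₂, then viable cells counted by trypan blue exclusion. CC₁₀ is the highest concentration keeping counts ≥90% of the cell-only control.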

MT2 [3] = experiment: Concentration required for causing death in 10% or less of cells in the absence of virus on MT2 cells infected with HIV-1 strain 237288; type: functional, Homo sapiens; outline: as §2
[4] = tested on: Human immunodeficiency virus 1; experiment: Concentration required for causing death in 10% or less of cells in the absence of virus in PBMC cells infected with HIV-1 237288 strain; type: functional; outline: as §2
[5] = target: Human immunodeficiency virus type 1 protease (Human immunodeficiency virus 1) (UniProt Q72874); experiment: Inhibition of virion associated RT activity relative to untreated, infected control in PBMC cells infected with HIV-1 237288 strain; type: cell-based; outline: as §1
MT2 [6] = experiment: Concentration which causing death in 10% or less of cells in the absence of virus in MT2 cells infected with HIV-1 strain 237288; outline: as §2
[7] = target: Human immunodeficiency virus type 1 protease (Human immunodeficiency virus 1) (UniProt Q72874); details: MT2
MT2 [8] = experiment: (§3) Concentration required for causing death in 10% or less of cells in the absence of virus in MT2 cells infected with HIV-1 237288 strain; type: functional, Human immunodeficiency virus 1; outline: as §2
MT2 [9] = experiment: as §3; type: functional, Homo sapiens; outline: as §2
[10] = target: Human immunodeficiency virus type 1 protease (Human immunodeficiency virus 1) (UniProt Q72874); details: PBMC
[11] = target: Human immunodeficiency virus type 1 protease (Human immunodeficiency virus 1, UniProt Q72874); experiment: Inhibitory constant against HIV-1 protease

CCC(C)[C@@H]1NC(=O)[C@@H](NC[C@@H](O)C[C@@H](Cc2ccccc2)C(=O)N[C@H]2c3ccccc3C[C@H]2O)Cc2ccc(cc2)OCCCCCNC1=O (stereo not given in full)
IC90 [1]: 0.1 µM
CC10 (MT2 [2]): 30 µM
CC10 (MT2 [3]): 30 µM
CC10 [4]: 50 µM
IC90 [5]: 0.22 µM

CC(C)CN(C[C@@H](O)[C@H](Cc1ccccc1)NC(=O)O[C@H]1CCOC1)S(=O)(=O)c1ccc(N)cc1
CC10 (MT2 [6]): 10 µM

CC(C)(C)NC(=O)[C@@H]1CN(Cc2cccnc2)CCN1C[C@@H](O)C[C@@H](Cc1ccccc1)C(=O)N[C@H]1c2ccccc2C[C@H]1O.O
IC90 [7]: 0.093 µM
CC10 (MT2 [8]): 10 µM
CC10 [4]: 10 µM

CC(C)CCN(C[C@@H](O)[C@@H]1Cc2ccc(cc2)OCCCCCC(=O)N[C@@H](C(C)C)C(=O)N1)S(=O)(=O)c1ccc(N)cc1
CC10 (MT2 [9]): 10 µM
IC90 [7]: 0.22 µM
CC10 (MT2 [2]): 10 µM
IC90 [10]: 0.88 µM
CC10 [4]: 50 µM

CC[C@@H](C)[C@@H]1NC(=O)[C@@H](NC[C@@H](O)[C@H](Cc2ccccc2)NC(=O)[C@@H](NC(=O)c2ccc3ccccc3n2)C(C)C)Cc2ccc(cc2)OCCCNC1=O
Ki [11]: 0.0003 µM
